According to paper PMC4428392 (Anti-Cancer Agents in Medicinal Chemistry, 2014):
Where “and” joins values, the source holds several entries; their conditions need not be identical. Equal entries are not always repeated. Where two headings read alike, the source gives them in different places.

How the values were obtained:
[1] = Partition coefficient octanol/aqueous buffer pH 7.4 by HPLC; format: physicochemical; conditions: octanol/phosphate buffer pH 7.4, HPLC
How it was run: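 Octanol/phosphate buffer (pH 7.4) distribution was determined by HPLC at the compound retention time. Conditions: RP-18E column (4.6 × 150 mm, 5 µm) at 25 °C; isocratic water:acetonitrile 70:30 with 0.7% acetic acid at 0.5 mL/min; UV detection at 285 nm. Samples were dissolved in DMSO or methanol.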

HCT-116 = assay: MTT cytotoxicity assay in normoxia and hypoxia, HCT-116; format: cell-based, Human; conditions: for HCR = hypoxic cytotoxicity ratio IC50 (aerobic)/IC50 (hypoxic): HCT-116; for IC50: Homo sapiens
How it was run: (§1)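 MCF-7 and HCT-116 were grown in DMEM; NCI-H460 in RPMI 1640 plus 10 mM HEPES; all media had 10% FBS, pyruvate and 1.5 g/L bicarbonate. Cells were seeded at 20000/well and grown 24 h at 20% O2, 5% CO2, 37 °C. Serial compound concentrations were then given for 24 h in normoxia, or for 6 h hypoxia (3% O2) followed by 18 h normoxia. MTT was read at 545 nm. IC50 came from linear regression of % inhibition versus log concentration, and HCR = IC50 normoxia/IC50 hypoxia.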

MCF-7 = assay: MTT cytotoxicity assay in normoxia and hypoxia, MCF-7; format: cell-based, Human
How it was run: as §1

[2] = test system: cleaved PARP in HCT-116 cells; assay: Level of cleaved PARP by flow cytometry; format: cell-based, Human; conditions: HCT-116, hypoxia, 30 µM, 24 h
[3] = test system: γ-H2AX and cleaved PARP in HCT-116 cells; assay: Dual-parameter γ-H2AX and cleaved PARP flow cytometry; format: cell-based, Human; conditions: 30 µM, 24 h
γ-H2AX in HCT-116 cells = assay: Level of γ-H2AX by flow cytometry; format: cell-based, Human; conditions: 30 µM, 24 h; for expression of γ-H2AX: HCT-116, hypoxia, solvent control 4%; for effect on expression of γ-H2AX: HCT-116, normoxia
[4] = test system: caspase 3/7 in HCT-116 cells; assay: Caspase 3/7 activity; format: cell-based, Human; conditions: 30 µM, 24 h; for level of active caspase 3/7: HCT-116, hypoxia, solvent control 7%; for effect on level of active caspase 3/7: HCT-116, normoxia
How it was run: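 HCT-116 cells were exposed to test compound at 30 µM for 24 h in normoxia or hypoxia. Cells were harvested, washed in PBS, centrifuged (350 g, 5 min) and stained with a FAM-FLICA caspase-3/7 inhibitor kit. Active caspase 3/7 was measured by flow cytometry. Data are mean ± SEM, n=3, compared with solvent control by one-way ANOVA with Tukey post hoc test.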

NCI-H460 = assay: MTT cytotoxicity assay in normoxia and hypoxia, NCI-H460; format: cell-based, Human; conditions: for IC50: Homo sapiens
How it was run: as §1

HCT-116 cells [5] = assay: ROS analysis by flow cytometry; format: cell-based, Human
How it was run: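 HCT-116 cells were treated with test compound at 15 or 30 µM in normoxia or hypoxia (24 h per methods; legend states 18 h). They were stained with CM-H2DCFDA for 45 min, collected, and analysed on a FACSCalibur flow cytometer. Fluorescence was normalised to solvent control; mean ± SEM, n=3.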

HCT-116 cells [6] = assay: Cell cycle assay by flow cytometry; format: cell-based, Human; conditions: 24 h
[7] = test system: co-cultured HUVECs and fibroblasts; assay: In vitro tube formation test; format: cell-based, Human; conditions: 2 μM, 11 days
How it was run: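 HUVECs were co-cultured with fibroblasts for 11 days in basal medium, solvent-control medium (0.2% DMSO), or solvent medium with test compound at 2 or 20 μM. Medium ± compound was renewed every 3 days, and suramin served as the kit positive control. HUVECs were stained with anti-CD31, and tube area, length, joints and paths were measured by image analyzer over 5 fields. Quadruplicate wells; mean ± SEM, n=4.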

[8] = HCT-116, 24 h, read-out: Cytotoxicity (IC50) HCT-116 N
[9] = HCT-116, read-out: Cytotoxicity (IC50) HCT-116 H
[10] = NCI-H460, 24 h, read-out: Cytotoxicity (IC50) NCI-H460 N
[11] = NCI-H460, read-out: Cytotoxicity (IC50) NCI-H460 H

Nc1n[n+]([O-])c2ccccc2[n+]1[O-] [TPZ, 3-amino-1,2,4-benzotriazine-1,4-dioxide, reference compound]
Log P7.4 [1]: -0.42 | HCR = hypoxic cytotoxicity ratio IC50 (aerobic)/IC50 (hypoxic) (HCT-116): 2.6 | IC50 (HCT-116; [8]): 89.1 ± 14.5 µM | IC50 (HCT-116; [9]): 34.8 ± 8.3 µM | IC50 (HCT-116; HCT-116, read-out: Cytotoxicity (IC50), cell kill under hypoxia): 34.8 µM | HCR = IC50 (aerobic)/IC50 (hypoxia) (MCF-7): 6.3 | cleaved PARP [2]: approximately 10% | cells expressing both γ-H2AX and cleaved PARP (upper right quadrant) ([3]; HCT-116, hypoxia): 1.9% | cells expressing both γ-H2AX and cleaved PARP (upper right quadrant) ([3]; HCT-116, normoxia): 0.1% | expression of γ-H2AX (γ-H2AX in HCT-116 cells): around 30% | effect on expression of γ-H2AX (γ-H2AX in HCT-116 cells): no significant effect | level of active caspase 3/7 [4]: about 41% | effect on level of active caspase 3/7 [4]: no apparent effect | IC50 (NCI-H460; [10]): 85 ± 9.7 µM | IC50 (NCI-H460; [11]): 32.9 ± 2.1 µM | increase of ROS relative to control medium (HCT-116 cells [5]; HCT-116, hypoxia, 15 µM): 6 fold | increase of ROS relative to control medium (HCT-116 cells [5]; HCT-116, hypoxia, 30 µM): 10.5 fold | increase of ROS relative to control medium (HCT-116 cells [5]; HCT-116, normoxia, 15 µM): 1.5 fold | increase of ROS relative to control medium (HCT-116 cells [5]; HCT-116, normoxia, 30 µM): 2 fold | G1 (%) (HCT-116 cells [6]; HCT-116, hypoxia, 15 µM): 22.5±9.4% | G2/M (%) (HCT-116 cells [6]; HCT-116, hypoxia, 15 µM): 35.2% and 35.2±4.9% | S (%) (HCT-116 cells [6]; HCT-116, hypoxia, 15 µM): 34.7±6.0% | Sub-G1 (%) (HCT-116 cells [6]; HCT-116, hypoxia, 15 µM): 7.3% and 7.3±2.7% | G1 (%) (HCT-116 cells [6]; HCT-116, hypoxia, 30 µM): 26.3±5.5% | G2/M (%) (HCT-116 cells [6]; HCT-116, hypoxia, 30 µM): 27.3% and 27.3±1.3% | S (%) (HCT-116 cells [6]; HCT-116, hypoxia, 30 µM): 29.6±4.7% | Sub-G1 (%) (HCT-116 cells [6]; HCT-116, hypoxia, 30 µM): 16.5% and 16.5±1.2% | G1 (%) (HCT-116 cells [6]; HCT-116, normoxia, 15 µM): 41.9±1.7% | G2/M (%) (HCT-116 cells [6]; HCT-116, normoxia, 15 µM): 33.1% and 33.1±3.7% | S (%) (HCT-116 cells [6]; HCT-116, normoxia, 15 µM): 21.9±2.4% | G1 (%) (HCT-116 cells [6]; HCT-116, normoxia, 30 µM): 35.3% and 35.3±1.4% | G2/M (%) (HCT-116 cells [6]; HCT-116, normoxia, 30 µM): 39.1% and 39.1±4.0% | S (%) (HCT-116 cells [6]; HCT-116, normoxia, 30 µM): 22.1±2.9% | Sub-G1 (%) (HCT-116 cells [6]; HCT-116, normoxia, 30 µM): 3.2±0.5%

[O-][n+]1nc(NCCNc2n[n+]([O-])c3ccccc3[n+]2[O-])nc2ccccc21 [Compound 9a, 3-(2-(1-Oxido-1,2,4-benzotriazin-3-yl)aminoethylamino)-1,2,4-benzotriazine-1,4-dioxide]
HCR = hypoxic cytotoxicity ratio IC50 (aerobic)/IC50 (hypoxic) (HCT-116): 3.7 | IC50 (HCT-116; [8]): 66.3 ± 16.5 µM | IC50 (HCT-116; [9]): 18.1 ± 2.6 µM | HCR = IC50 (aerobic)/IC50 (hypoxia) (MCF-7): > 6.0 | cleaved PARP [2]: ~45% | cells expressing both γ-H2AX and cleaved PARP (upper right quadrant) ([3]; HCT-116, hypoxia): approximately 11% | cells expressing both γ-H2AX and cleaved PARP (upper right quadrant) ([3]; HCT-116, normoxia): 0.1% | expression of γ-H2AX (γ-H2AX in HCT-116 cells): around 30% | effect on expression of γ-H2AX (γ-H2AX in HCT-116 cells): no significant effect | level of active caspase 3/7 [4]: ~55% | effect on level of active caspase 3/7 [4]: no apparent effect | IC50 (NCI-H460; [10]): 43.7 ± 12.5 µM | IC50 (NCI-H460; [11]): 17.5 ± 4.3 µM | HCR = IC50 (aerobic)/IC50 (hypoxia) (NCI-H460; NCI-H460): 2.5 | increase of ROS relative to control medium (HCT-116 cells [5]; HCT-116, hypoxia, 15 µM): 46 fold | increase of ROS relative to control medium (HCT-116 cells [5]; HCT-116, hypoxia, 30 µM): 60 fold | increase of ROS relative to control medium (HCT-116 cells [5]; HCT-116, normoxia, 15 µM): 3.4 fold | increase of ROS relative to control medium (HCT-116 cells [5]; HCT-116, normoxia, 30 µM): 5.8 fold | G1 (%) (HCT-116 cells [6]; HCT-116, hypoxia, 15 µM): 26.2±3.7% | G2/M (%) (HCT-116 cells [6]; HCT-116, hypoxia, 15 µM): 31.4% and 31.4±3.2% | S (%) (HCT-116 cells [6]; HCT-116, hypoxia, 15 µM): 27.3±4.4% | Sub-G1 (%) (HCT-116 cells [6]; HCT-116, hypoxia, 15 µM): 13.1% and 13.1±1.7% | G1 (%) (HCT-116 cells [6]; HCT-116, hypoxia, 30 µM): 33.3±2.4% | G2/M (%) (HCT-116 cells [6]; HCT-116, hypoxia, 30 µM): 16.7% and 16.7±2.5% | S (%) (HCT-116 cells [6]; HCT-116, hypoxia, 30 µM): 25.8±3.8% | Sub-G1 (%) (HCT-116 cells [6]; HCT-116, hypoxia, 30 µM): 24.3% and 24.3±2.8% | G1 (%) (HCT-116 cells [6]; HCT-116, normoxia, 15 µM): 30.9±2.3% | G2/M (%) (HCT-116 cells [6]; HCT-116, normoxia, 15 µM): 51.0% and 51.0±4.2% | S (%) (HCT-116 cells [6]; HCT-116, normoxia, 15 µM): 15.0±5.5% | Sub-G1 (%) (HCT-116 cells [6]; HCT-116, normoxia, 15 µM): 2.7±0.7% | G1 (%) (HCT-116 cells [6]; HCT-116, normoxia, 30 µM): 24.3±4.1% | G2/M (%) (HCT-116 cells [6]; HCT-116, normoxia, 30 µM): 58.3% and 58.3±2.8% | S (%) (HCT-116 cells [6]; HCT-116, normoxia, 30 µM): 12.9±5.2% | Sub-G1 (%) (HCT-116 cells [6]; HCT-116, normoxia, 30 µM): 3.8% and 3.8±1.7% | reduction of areas, lengths, paths and joints of tube formation [7]: 70-80%
